The values below come from the array DNA melting data of Ke et al. (doi:10.1101/2024.01.08.574731).

Series [1] can be described thus: folding enthalpy; higher = less favourable; fluorescence melt of hairpins on a sequencing array, two-state fit. To be noted: sodium 0.088 M. The method in brief: (§1)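 Folding enthalpy and melting temperature were estimated with bootstrapped two-state fits and combined across four replicates by inverse-variance weighting, with fitted temperatures raised by 9.35 °C to match UV melts. The data were Cy3 fluorescence of library hairpins, with annealed Cy3 and quencher oligos, on a sequenced MiSeq flow cell in 50 mM Na-HEPES pH 8.0, 25 mM NaCl, imaged in 2.5 °C steps up to 60 °C and normalised to pre-quench Cy3 and control constructs.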

Series [2] is described as follows: melting temperature; fluorescence melt of hairpins on a sequencing array, two-state fit, raised by 9.35 °C to match UV melts. As to conditions: sodium 0.088 M. The method in brief: as §1

For GTAGCGGGAAACCGCCAC ((.((((....)))).)), the folding enthalpy in series [1] is -11.7 kcal/mol. Besides, the Tm in series [2] turned out to be 38.7 °C.
For GTAGCGGGAAACTGCTGC (.(((.(....).))).), the folding enthalpy in series [1] is -22.6 kcal/mol. For the same sequence, the Tm in series [2] is 44.2 °C.
As to GTAGCTGCGAAAGCATAC (((..(((....)))))), the folding enthalpy in series [1] was -10.1 kcal/mol. In addition, the Tm in series [2] is 31.3 °C.
GTAGCTGGAAACAGCCAC ((.((((....)))).)): the folding enthalpy in series [1] was -14.3 kcal/mol. For the same sequence, the Tm in series [2] worked out at 37.7 °C.
The corresponding values for GTAGGAGAAATCCTAC ((((((....)))))) are -26.7 kcal/mol and 47.3 °C.
In the case of GTAGGAGGAAACTCCTGC (.(((((....))))).), the folding enthalpy in series [1] was -22.3 kcal/mol. Further, the Tm in series [2] was 46.8 °C.
The corresponding values for GTAGGAGGAAACTTCTAC ((((.((....)).)))) are -27 kcal/mol and 37.4 °C.
The like results for GTAGGCCCGAAAGGGTAC (((..(((....)))))) were, in that order, -11.1 kcal/mol and 32.9 °C.
The like results for GTAGGCCGAAAGGCATAC (((.(((....))).))) were, in that order, -33.2 kcal/mol and 61.9 °C.
Take GTAGGCGAAAGCCAATAC ((((((....)))..))): the folding enthalpy in series [1] is -9.29 kcal/mol. Besides, the Tm in series [2] was 33.6 °C.
GTAGGCGAAAGCCATTAC ((((((....)))..))): in series [1], the folding enthalpy was -7.44 kcal/mol. Also, in series [2], the Tm came out at 23 °C.
The corresponding values for GTAGGCGAAAGCCGGTAC ((((((....)))..))) are -10.7 kcal/mol and 42.2 °C.
The corresponding values for GTAGGCGCGAAAGCGTAC (((..(((....)))))) are -9.85 kcal/mol and 34.9 °C.
For the sequence GTAGGCGGAAACGTCTGC (.((.((....)).)).), in series [1], the folding enthalpy was -23 kcal/mol. In series [2], the Tm was determined as 41.6 °C.
Turning to GTAGGGAAACCTAC (((((....))))), the folding enthalpy in series [1] was -25 kcal/mol. The Tm in series [2] was 46.2 °C.
The like results for GTAGGGCGAAAGCCGTAC (((.(((....))).))) were, in that order, -23.6 kcal/mol and 56.8 °C.
As to GTAGGGCGAAAGCCTTAC (((.(((....))).))), the folding enthalpy in series [1] was -20.2 kcal/mol. The Tm in series [2] was determined as 50.4 °C.
The corresponding values for GTAGGGGCGAAAGCCTAC (((..(((....)))))) are -10.8 kcal/mol and 37.9 °C.
The corresponding values for GTAGGGGGAAACCTCTAC ((((.((....)).)))) are -33 kcal/mol and 44.6 °C.
The like results for GTAGGGGGAAACCTCTGC (.((.((....)).)).) were, in that order, -16.8 kcal/mol and 31.9 °C.
Take GTAGGGTCGAAAGACTAC (((..(((....)))))): the folding enthalpy in series [1] is -12.2 kcal/mol. The Tm in series [2] was found to be 32.5 °C.
The like results for GTAGGTCGAAAGACATAC (((.(((....))).))) were, in that order, -29.7 kcal/mol and 51.9 °C.
With GTAGGTGAAAACCTAC ((((((....)))))), the folding enthalpy in series [1] was -30.9 kcal/mol. Also, the Tm in series [2] stood at 56.4 °C.
The like results for GTAGGTGGAAACACCTGC (.(((((....))))).) were, in that order, -18.5 kcal/mol and 53.4 °C.
As to GTAGGTGGAAACATCTAC ((((.((....)).)))), the folding enthalpy in series [1] was -31.3 kcal/mol. In addition, the Tm in series [2] stood at 42.4 °C.
As for GTAGGTGGAAACGCCTAC (((((.(....).))))), in series [1], the folding enthalpy is -32.8 kcal/mol. In series [2], the Tm was found to be 51.9 °C.
The corresponding values for GTAGTACGAAAGTAGTAC (((.(((....))).))) are -33.5 kcal/mol and 47.3 °C.
Take GTAGTACGAAAGTATAC (((.(((....)))))): the folding enthalpy in series [1] was -17.1 kcal/mol. In addition, the Tm in series [2] came out at 32 °C.
Regarding GTAGTAGGAAACTACTAC (((((((....))))))), the folding enthalpy in series [1] is -41.9 kcal/mol. Moreover, the Tm in series [2] was determined as 53.3 °C.
In the case of GTAGTAGGAAACTGCTAC ((((.((....)).)))), the folding enthalpy in series [1] was -30.5 kcal/mol. Moreover, the Tm in series [2] stood at 44.7 °C.
In the case of GTAGTATCGAAAGATTAC (((..(((....)))))), in series [1], the folding enthalpy was -12.9 kcal/mol. Besides, in series [2], the Tm amounted to 26.1 °C.
GTAGTCCGAAAGGAGTAC (((.(((....))).))): the folding enthalpy in series [1] is -43.5 kcal/mol. The Tm in series [2] is 54.1 °C.
The corresponding values for GTAGTCGAAAGACGGTAC ((((((....)))..))) are -11.8 kcal/mol and 39.2 °C.
The like results for GTAGTCGAAAGACTAC ((((((....)))))) were, in that order, -31.9 kcal/mol and 64.1 °C.
As for GTAGTCGAAAGACTCTAC ((((((....)))..))), the folding enthalpy in series [1] was -12.8 kcal/mol. Besides, in series [2], the Tm was 36.2 °C.
On to GTAGTCGGAAACGACTAC (((((((....))))))), for which, in series [1], the folding enthalpy is -41.2 kcal/mol. Moreover, the Tm in series [2] was determined as 64.8 °C.
The corresponding values for GTAGTGGCGAAAGCCTAC (((..(((....)))))) are -11.6 kcal/mol and 35.4 °C.
